Laboratory results: ChEMBL document CHEMBL3862036, “Biphenyl Pyridazinone Derivatives as Inhaled PDE4 Inhibitors: Structural Biology and Structure-Activity Relationships” (J Med Chem, 2016)

Legend:
Adenosine receptor A1 = molecular target: T1, Adenosine receptor A1 (Homo sapiens, UniProt P30542); experiment: Antagonist activity at adenosine A1 receptor (unknown origin)
T1 sequence (P30542 whole entry): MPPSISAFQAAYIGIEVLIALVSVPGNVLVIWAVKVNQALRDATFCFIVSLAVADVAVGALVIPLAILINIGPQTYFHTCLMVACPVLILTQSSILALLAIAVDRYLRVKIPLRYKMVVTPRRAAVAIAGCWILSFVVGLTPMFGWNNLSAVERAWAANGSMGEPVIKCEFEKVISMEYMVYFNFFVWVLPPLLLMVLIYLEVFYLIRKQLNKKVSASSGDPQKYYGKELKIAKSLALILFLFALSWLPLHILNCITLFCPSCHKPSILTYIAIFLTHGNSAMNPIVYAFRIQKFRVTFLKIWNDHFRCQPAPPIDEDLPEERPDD

Rattus norvegicus [1] = experiment: Anti-inflammatory activity in Sprague-Dawley rat assessed as inhibition of LPS-induced neutrophilia at 300 ug/kg, it administered as suspension with Penn-Century micro-sprayer aerosolizer dosed 18 hrs before LPS challenge and measured 22 hrs post dose; format: functional; conditions: inhaled or nasal
Summary of the method: (§1)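 Suspensions in PBS/0.2% Tween 80 were homogenized, with lower doses made by 1:10 dilutions. 0.2 mL was given intratracheally by MicroSprayer to isoflurane-anesthetized fasted male Sprague-Dawley rats (230–280 g). At 1 or 18 h, rats received nebulized LPS (30 mL of a 1:100 PBS dilution of 100 mg/10 mL stock) over 40 min. Four hours later, BAL neutrophils were counted by flow cytometry.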

[2] = Inhibition of PDE4 in human whole blood assessed as reduction in LPS-induced TNFalpha production incubated for 24 hrs by ELISA; format: tissue-based
Summary of the method: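 Human whole blood was preincubated with LPS (final 1 μg/mL) for 10 min at 37 °C with rocking. 200 μL was added to wells holding increasing inhibitor concentrations in 100% DMSO. Plates were incubated 24 h at 37 °C under agitation, then placed on ice, diluted with PBS and centrifuged at 800g, 4 °C, for 15 min before TNF-α measurement.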

Adenosine receptor A2a = Adenosine receptor A2a (Homo sapiens, UniProt P29274); experiment: Antagonist activity at adenosine A2a receptor (unknown origin)
Adenosine receptor A2b = molecular target: T2, Adenosine receptor A2b (Homo sapiens, UniProt P29275); experiment: Antagonist activity at adenosine A2b receptor (unknown origin)
T2 sequence (P29275 whole entry): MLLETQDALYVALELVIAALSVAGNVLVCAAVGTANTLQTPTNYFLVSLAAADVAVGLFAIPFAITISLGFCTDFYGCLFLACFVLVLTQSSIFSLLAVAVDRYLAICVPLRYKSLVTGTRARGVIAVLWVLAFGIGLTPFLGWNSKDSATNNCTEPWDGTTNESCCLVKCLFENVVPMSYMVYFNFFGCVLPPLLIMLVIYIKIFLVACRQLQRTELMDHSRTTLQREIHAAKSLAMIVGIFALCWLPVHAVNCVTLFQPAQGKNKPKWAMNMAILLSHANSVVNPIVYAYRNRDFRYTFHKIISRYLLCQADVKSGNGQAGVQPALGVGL

Rattus norvegicus [3] = experiment: Anti-inflammatory activity in Sprague-Dawley rat assessed as inhibition of LPS-induced neutrophilia at 10 to 1000 ug/kg, it administered as suspension with Penn-Century micro-sprayer aerosolizer dosed 1 hrs before LPS challenge and measured 5 hrs post dose; format: functional; conditions: inhaled or nasal; summary of the method: as §1
Rattus norvegicus [4] = experiment: Anti-inflammatory activity in Sprague-Dawley rat assessed as inhibition of LPS-induced neutrophilia at 10 ug/kg, it administered as dry powder with lactose carrier through Penn-Century insufflator dosed 18 hrs before LPS challenge and measured 22 hrs post dose; format: functional
Summary of the method: (§2)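 Compounds were micronized, comixed with lactose, and 5 mg of the mixture was insufflated intratracheally into isoflurane-anesthetized fasted male Sprague-Dawley rats (230–280 g). LPS aerosol (30 mL of a 1:100 PBS dilution of 100 mg/10 mL stock) was nebulized for 40 min at 1 or 18 h post-dose. BAL was taken 4 h later and neutrophils counted by flow cytometry. Controls: lactose alone, lactose+LPS, fluticasone (10% in lactose).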

Rattus norvegicus [5] = experiment: Anti-inflammatory activity in Sprague-Dawley rat assessed as inhibition of LPS-induced neutrophilia at 100 ug/kg, it administered as dry powder with lactose carrier through Penn-Century insufflator dosed 1 hrs before LPS challenge and measured 5 hrs post dose; format: functional; summary of the method: as §2
Rattus norvegicus [6] = experiment: Anti-inflammatory activity in Sprague-Dawley rat assessed as inhibition of LPS-induced neutrophilia at 100 ug/kg, it administered as dry powder with lactose carrier through Penn-Century insufflator dosed 18 hrs before LPS challenge and measured 22 hrs post dose; format: functional; summary of the method: as §2
Rattus norvegicus [7] = experiment: Anti-inflammatory activity in Sprague-Dawley rat assessed as inhibition of LPS-induced neutrophilia at 100 ug/kg, it administered as suspension with Penn-Century micro-sprayer aerosolizer dosed 18 hrs before LPS challenge and measured 22 hrs post dose; format: functional; conditions: inhaled or nasal; summary of the method: as §1
Rattus norvegicus [8] = experiment: Anti-inflammatory activity in Sprague-Dawley rat assessed as inhibition of LPS-induced neutrophilia at 10 ug/kg, it administered as dry powder with lactose carrier through Penn-Century insufflator dosed 1 hrs before LPS challenge and measured 5 hrs post dose; format: functional; summary of the method: as §2
[9] = Inhibition of PDE4 in PBMC (unknown origin) assessed as reduction in LPS-induced TNFalpha production incubated for 24 hrs by ELISA; conditions: Homo sapiens
[10] = Selectivity index, ratio of IC50 for adenosine A1/A2a/A2b receptor (unknown origin) to IC50 for inhibition of PDE4 in PBMC (unknown origin) assessed as reduction in LPS-induced TNFalpha production; design: species or system Homo sapiens
[11] = molecular target: 3',5'-cyclic-AMP phosphodiesterase 4B (Homo sapiens, UniProt Q07343); experiment: Inhibition of human recombinant PDE4B1 assessed as reduction in [3H]cAMP hydrolysis to [3H]AMP incubated for 60 mins by PDE-SPA assay
Rattus norvegicus [12] = experiment: Anti-inflammatory activity in Sprague-Dawley rat assessed as inhibition of LPS-induced neutrophilia at 30 ug/kg, it administered as suspension with Penn-Century micro-sprayer aerosolizer dosed 18 hrs before LPS challenge and measured 22 hrs post dose; format: functional; conditions: inhaled or nasal; summary of the method: as §1
Rattus norvegicus [13] = experiment: Anti-inflammatory activity in Sprague-Dawley rat assessed as inhibition of LPS-induced neutrophilia at 10 ug/kg, it administered as suspension with Penn-Century micro-sprayer aerosolizer dosed 1 hrs before LPS challenge and measured 5 hrs post dose; format: functional; conditions: inhaled or nasal; summary of the method: as §1
Rattus norvegicus [14] = experiment: Anti-inflammatory activity in Sprague-Dawley rat assessed as inhibition of LPS-induced neutrophilia at 100 ug/kg, it administered as suspension with Penn-Century micro-sprayer aerosolizer dosed 1 hrs before LPS challenge and measured 5 hrs post dose; format: functional; conditions: inhaled or nasal; summary of the method: as §1
Rattus norvegicus [15] = experiment: Anti-inflammatory activity in Sprague-Dawley rat assessed as inhibition of LPS-induced neutrophilia at 1000 ug/kg, it administered as suspension with Penn-Century micro-sprayer aerosolizer dosed 18 hrs before LPS challenge and measured 22 hrs post dose; format: functional; conditions: inhaled or nasal; summary of the method: as §1
[16] = Pro-inflammatory activity in Sprague-Dawley rat assessed as induction of neutrophilia at 1000 ug/kg, it administered as dry powder with lactose carrier through Penn-Century insufflator; conditions: in vivo, inhaled_or_intranasal, 1 mg/kg
Rattus norvegicus [17] = experiment: Anti-inflammatory activity in Sprague-Dawley rat assessed as inhibition of LPS-induced neutrophilia at 1000 ug/kg, it administered as dry powder with lactose carrier through Penn-Century insufflator dosed 1 hrs before LPS challenge and measured 5 hrs post dose; format: functional; summary of the method: as §2
Rattus norvegicus [18] = experiment: Toxicity in Sprague-Dawley rat model of LPS-induced neutrophilia assessed as induction of irritation in lungs at 1000 ug/kg, it administered as dry powder with lactose carrier through Penn-Century insufflator dosed 18 hrs before LPS challenge and measured 22 hrs post dose; format: organism-based; conditions: in vivo, inhaled_or_intranasal, 1 mg/kg
Rattus norvegicus [19] = experiment: Anti-inflammatory activity in Sprague-Dawley rat assessed as inhibition of LPS-induced neutrophilia at 6000 ug/kg, it administered as dry powder with lactose carrier through Penn-Century insufflator dosed 18 hrs before LPS challenge and measured 22 hrs post dose; format: functional; summary of the method: as §2
Rattus norvegicus [20] = experiment: Anti-inflammatory activity in Sprague-Dawley rat assessed as inhibition of LPS-induced neutrophilia at 10 to 1000 ug/kg, it administered as suspension with Penn-Century micro-sprayer aerosolizer dosed 18 hrs before LPS challenge and measured 22 hrs post dose; format: functional; conditions: inhaled or nasal; summary of the method: as §1
Rattus norvegicus [21] = experiment: Anti-inflammatory activity in Sprague-Dawley rat assessed as inhibition of LPS-induced neutrophilia at 10 to 1000 ug/kg, it administered as dry powder with lactose carrier through Penn-Century insufflator dosed 1 hrs before LPS challenge and measured 5 hrs post dose; format: functional; summary of the method: as §2
Rattus norvegicus [22] = experiment: Anti-inflammatory activity in Sprague-Dawley rat assessed as inhibition of LPS-induced neutrophilia at 1000 ug/kg, it administered as suspension with Penn-Century micro-sprayer aerosolizer dosed 1 hrs before LPS challenge and measured 5 hrs post dose; format: functional; conditions: inhaled or nasal; summary of the method: as §1

Chain of Adenosine receptor A2a (P29274 whole entry): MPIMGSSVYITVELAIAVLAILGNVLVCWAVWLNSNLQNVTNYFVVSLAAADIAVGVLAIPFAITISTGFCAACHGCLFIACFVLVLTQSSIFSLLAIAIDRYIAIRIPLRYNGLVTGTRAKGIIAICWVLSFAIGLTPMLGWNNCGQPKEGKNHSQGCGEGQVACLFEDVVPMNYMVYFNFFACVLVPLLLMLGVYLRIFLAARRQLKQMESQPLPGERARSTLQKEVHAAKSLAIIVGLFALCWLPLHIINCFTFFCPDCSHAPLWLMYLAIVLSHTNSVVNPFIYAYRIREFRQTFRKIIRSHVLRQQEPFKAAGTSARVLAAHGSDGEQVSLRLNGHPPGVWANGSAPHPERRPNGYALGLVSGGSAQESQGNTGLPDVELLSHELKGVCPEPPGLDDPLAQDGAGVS
Chain of 3',5'-cyclic-AMP phosphodiesterase 4B (Q07343 whole entry): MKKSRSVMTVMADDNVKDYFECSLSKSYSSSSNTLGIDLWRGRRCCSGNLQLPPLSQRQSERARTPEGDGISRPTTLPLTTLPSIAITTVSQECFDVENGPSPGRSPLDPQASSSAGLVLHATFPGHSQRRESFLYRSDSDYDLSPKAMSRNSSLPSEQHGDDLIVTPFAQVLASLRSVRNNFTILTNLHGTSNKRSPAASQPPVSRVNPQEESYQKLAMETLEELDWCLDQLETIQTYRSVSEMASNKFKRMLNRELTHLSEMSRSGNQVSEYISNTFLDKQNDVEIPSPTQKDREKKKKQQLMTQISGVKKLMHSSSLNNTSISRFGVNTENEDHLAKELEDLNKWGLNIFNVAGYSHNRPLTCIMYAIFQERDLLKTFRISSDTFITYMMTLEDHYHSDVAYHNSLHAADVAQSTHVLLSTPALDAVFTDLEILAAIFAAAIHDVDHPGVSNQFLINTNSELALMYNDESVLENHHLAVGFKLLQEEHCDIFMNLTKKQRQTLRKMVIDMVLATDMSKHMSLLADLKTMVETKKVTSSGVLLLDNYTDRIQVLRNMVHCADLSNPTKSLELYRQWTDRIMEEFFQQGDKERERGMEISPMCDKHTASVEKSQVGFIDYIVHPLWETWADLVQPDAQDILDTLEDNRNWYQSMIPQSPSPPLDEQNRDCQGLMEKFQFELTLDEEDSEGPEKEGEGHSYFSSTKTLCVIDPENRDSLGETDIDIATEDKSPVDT

SMILES	IC50 (Adenosine receptor A1)	inhibition in vivo at 0.3 mg/kg (Rattus norvegicus [1])	IC50 [2]	IC50 (Adenosine receptor A2a)	IC50 (Adenosine receptor A2b)	ED50 (Rattus norvegicus [3])	inhibition in vivo at 0.1 mg/kg (Rattus norvegicus [7])	inhibition in vivo at 0.01 mg/kg (Rattus norvegicus [8])	IC50 [9]	inhibition in vivo at 0.03 mg/kg (Rattus norvegicus [12])	inhibition in vivo at 0.1 mg/kg (Rattus norvegicus [14])	inhibition in vivo at 1 mg/kg (Rattus norvegicus [15])	further results
CCn1nc(-c2cccc(-c3ccc(CC(=O)NCCN4CCCCC4)cc3)c2)cc(NC(=O)Nc2c(Cl)cncc2Cl)c1=O	31 nM	47%	374 nM	105 nM	90 nM	0.089 mg/kg	48%	48%	0.52 nM				inhibition in vivo at 0.01 mg/kg (Rattus norvegicus [4]): 42%; inhibition in vivo at 0.1 mg/kg (Rattus norvegicus [5]): 42%; inhibition in vivo at 0.1 mg/kg (Rattus norvegicus [6]): 39%
CCn1nc(-c2cccc(-c3cc(C(=O)NC4CC4)cc(C(=O)NC4CCN(Cc5ccccc5)CC4)c3)c2)cc(NC(=O)Nc2c(Cl)cncc2Cl)c1=O	> 1000 nM	60%		> 1000 nM	> 1000 nM	0.029 mg/kg	45%		0.29 nM	49%			Ratio IC50 [10]: >1000; IC50 [11]: 0.22 nM
CCn1nc(-c2cccc(-c3cc(C(=O)NCCCN(C)C)cc(C(=O)OC)c3)c2)cc(NC(=O)Nc2c(Cl)cncc2Cl)c1=O	71 nM	26%		> 1000 nM	> 1000 nM				0.05 nM	30%	64%		inhibition in vivo at 0.01 mg/kg (Rattus norvegicus [13]): 52%
CCn1nc(-c2cccc(-c3cccc(C(=O)NCCN(C)C)c3)c2)cc(NC(=O)Nc2c(Cl)cncc2Cl)c1=O	2 nM		425 nM	28 nM	77 nM	0.0035 mg/kg		38%	0.3 nM		70%	38%	fold change (FC) [16]: 3.2; inhibition in vivo at 1 mg/kg (Rattus norvegicus [17]): 8%; Activity (Rattus norvegicus [18]): Toxic
O=C(Nc1c(Cl)cncc1Cl)c1ccc(OC(F)F)c(OCC2CC2)c1 [ROFLUMILAST]	> 1000 nM		36 nM	> 1000 nM	> 1000 nM	0.126 mg/kg			4 nM			24%	inhibition in vivo at 6 mg/kg (Rattus norvegicus [19]): 37%; ED50 (Rattus norvegicus [20]): > 1 mg/kg; ED50 (Rattus norvegicus [21]): 0.204 mg/kg; inhibition in vivo at 1 mg/kg (Rattus norvegicus [22]): 80%
